From ChEMBL document CHEMBL1127409 (J Med Chem, 1994)

How the values were obtained:
Glutamate NMDA receptor [1] = assay: Affinity for the glycine binding site of NMDA receptor by inhibition of [3H]5,7-dichlorokynurenic acid ([3H]DCKA) binding to rat brain synaptic membrane
[2] = The compound was tested for its affinity for the glutamic acid binding site of the non-NMDA receptor by using [3H]AMPA as radioligand; design: species or system Rattus norvegicus
Outline: (§1)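 Selectivity radioligand binding, run like the [3H]DCKA assay on rat brain synaptic membranes. [3H]CGP-39653 labels the NMDA glutamic acid site; [3H]AMPA and [3H]kainic acid label non-NMDA receptors.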

[3] = The compound was tested for its affinity for the glutamic acid binding site of the non-NMDA receptor by using [3H]-kainic acid as radioligand; design: species or system Rattus norvegicus; outline: as §1
Glutamate NMDA receptor [4] = assay: The compound was tested for its affinity for the glutamic acid binding site of the NMDA receptor by using [3H]CGP-39653 as radioligand; format: protein-complex assay; outline: as §1
[5] = tested on: Glutamate NMDA receptor (Mus musculus); assay: In vivo inhibition of NMDA-induced seizures
Glutamate NMDA receptor [6] = assay: The compound was tested for its functional antagonism of the NMDA receptor by using [3H]-MK-801 as radioligand

| Compound | Ki (Glutamate NMDA receptor [1]) [nM] | further results |
| --- | --- | --- |
| Oc1nc2cc(Cl)c(Cl)cc2nc1O [2,3-DIHYDROXY-6,7-DICHLOROQUINOXALINE] | 160 | – |
| O=C(CC1Cc2cc(Br)cc3[nH]c(=O)c(=O)n1c23)Nc1ccccc1 (stereo not drawn) | 170 | – |
| O=C(NCC1Cc2cc(Br)cc3[nH]c(=O)c(=O)n1c23)c1ccccc1 (stereo not drawn) | > 2000 | – |
| O=C(C[C@H]1CCc2cc(Br)cc3[nH]c(=O)c(=O)n1c23)Nc1ccccc1 | 82 | – |
| O=C(CC1CCc2cc(Br)cc3[nH]c(=O)c(=O)n1c23)Nc1ccccc1 (stereo not drawn) | 2.6 | IC50 [2]: 4600 nM; IC50 [3]: > 25000 nM; IC50 (Glutamate NMDA receptor [4]): > 25000 nM; IC50 (Glutamate NMDA receptor [6]): 1700 nM |
| O=C(NCC1CCc2cc(Br)cc3[nH]c(=O)c(=O)n1c23)c1ccccc1 (stereo not drawn) | 190 | – |
| O=C(Nc1ccccc1)C1CCc2cc(Br)cc3[nH]c(=O)c(=O)n1c23 (stereo not drawn) | 2100 | – |
| O=C(O)C1CCc2cc(Br)cc3[nH]c(=O)c(=O)n1c23 (stereo not drawn) | 30 | – |
| O=C(O)C1Cc2cc(Br)cc3[nH]c(=O)c(=O)n1c23 (stereo not drawn) | 83 | – |
| O=C(O)CCC1CCc2cc(Br)cc3[nH]c(=O)c(=O)n1c23 (stereo not drawn) | 38 | – |

Continued, in another order:

| Ki (Glutamate NMDA receptor [1]) [nM] | Compound | further results |
| --- | --- | --- |
| 9.6 | O=C(O)C[C@H]1CCc2cc(Br)cc3[nH]c(=O)c(=O)n1c23 | – |
| 9.9 | O=C(O)CC1CCc2cc(Br)cc3[nH]c(=O)c(=O)n1c23 (stereo not drawn) | IC50 [2]: 4600 nM; IC50 [3]: > 30000 nM; IC50 (Glutamate NMDA receptor [4]): > 30000 nM; ED50 [5]: 64 mg/kg; IC50 (Glutamate NMDA receptor [6]): 4100 nM |
| 930 | O=C(Nc1ccccc1)C1Cc2cc(Br)cc3[nH]c(=O)c(=O)n1c23 (stereo not drawn) | – |
| 40 | O=C(O)c1cc(O)c2c(Cl)cc(Cl)cc2n1 | – |
| 430 | O=C(NCC1Cc2cc(Br)cc3[nH]c(=O)c(=O)n1c23)Nc1ccccc1 (stereo not drawn) | – |
| > 3000 | O=c1[nH]c2cc(Br)cc3c2n(c1=O)CC3 | – |
| 2.3 | O=C(O)C[C@@H]1CCc2cc(Br)cc3[nH]c(=O)c(=O)n1c23 | ED50 [5]: 26 mg/kg |
| 7.3 | O=C(O)CC1Cc2cc(Br)cc3[nH]c(=O)c(=O)n1c23 (stereo not drawn) | – |
| 320 | O=C(CCC1CCc2cc(Br)cc3[nH]c(=O)c(=O)n1c23)Nc1ccccc1 (stereo not drawn) | – |
| 0.96 | O=C(C[C@@H]1CCc2cc(Br)cc3[nH]c(=O)c(=O)n1c23)Nc1ccccc1 | – |
| 2 | O=C(Nc1ccccc1)N[C@H]1C[C@H](C(=O)O)Nc2cc(Cl)cc(Cl)c21 | – |
| 710 | O=c1[nH]c2cc(Br)cc3c2n(c1=O)CCC3 | – |
| 480 | O=C(NCC1CCc2cc(Br)cc3[nH]c(=O)c(=O)n1c23)Nc1ccccc1 (stereo not drawn) | – |
